Values after ≈ are worked out from the molar mass of the structure shown.
Experiments:
[1] = test system: HepG-2 cells (human liver carcinoma); assay: MTT cytotoxicity assay on HepG-2; assay type: cell-based; conditions: HepG2, 48 h, read-out: IC50 (μM) ± SD HepG-2
Outline: (§1)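 Cells grown in DMEM with 10% heat-inactivated FBS and 100 U ml⁻¹ penicillin/streptomycin at 37 °C, 5% CO₂. Seeded at 3 × 10⁴ cells per well and exposed for 48 h in serum-free medium to serial concentrations of test compound (DMSO), with doxorubicin as positive control. MTT (2.5 mg mL⁻¹) was added for 4 h, formazan dissolved in DMSO, and absorbance read at 570 nm. Viability was taken relative to untreated cells; triplicates were run on three days, and IC50 derived by probit analysis.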

ovine COX-2 = target: T1, ovine COX-2 (Ovis aries, UniProt P79208); assay: COX-2 inhibition enzyme immunoassay; assay type: biochemical; conditions: for Selectivity index (SI): COX-1 IC50/COX-2 IC50
T1 sequence (P79208 17-603): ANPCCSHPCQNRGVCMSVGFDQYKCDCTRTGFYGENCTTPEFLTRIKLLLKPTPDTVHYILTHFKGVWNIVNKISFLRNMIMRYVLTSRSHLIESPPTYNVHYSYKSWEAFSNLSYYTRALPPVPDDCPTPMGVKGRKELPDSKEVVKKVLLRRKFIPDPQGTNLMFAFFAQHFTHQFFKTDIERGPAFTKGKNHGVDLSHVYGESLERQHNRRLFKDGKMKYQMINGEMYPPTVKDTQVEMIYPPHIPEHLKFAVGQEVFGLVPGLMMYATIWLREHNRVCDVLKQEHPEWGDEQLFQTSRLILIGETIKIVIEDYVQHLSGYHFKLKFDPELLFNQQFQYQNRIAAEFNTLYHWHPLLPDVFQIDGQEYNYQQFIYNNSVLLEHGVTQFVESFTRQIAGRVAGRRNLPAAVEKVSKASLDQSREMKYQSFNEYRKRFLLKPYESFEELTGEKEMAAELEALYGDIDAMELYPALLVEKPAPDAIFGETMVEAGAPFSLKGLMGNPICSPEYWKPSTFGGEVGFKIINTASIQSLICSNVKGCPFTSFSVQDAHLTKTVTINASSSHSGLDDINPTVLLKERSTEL

[2] = test system: MCF-7 cells (human breast adenocarcinoma); assay: MTT cytotoxicity assay on MCF-7; assay type: cell-based; conditions: MCF7, 48 h, read-out: IC50 (μM) ± SD MCF-7
Outline: as §1

[3] = test system: Mycobacterium tuberculosis (RCMB 010126); assay: Microplate Alamar blue assay; assay type: cell-based; conditions: RCMB010126, Mycobacterium tuberculosis RCMB 010126, MABA
ovine COX-1 = target: T2, ovine COX-1 (Ovis aries, UniProt P05979); assay: COX-1 inhibition enzyme immunoassay; assay type: biochemical
T2 sequence (P05979 25-600): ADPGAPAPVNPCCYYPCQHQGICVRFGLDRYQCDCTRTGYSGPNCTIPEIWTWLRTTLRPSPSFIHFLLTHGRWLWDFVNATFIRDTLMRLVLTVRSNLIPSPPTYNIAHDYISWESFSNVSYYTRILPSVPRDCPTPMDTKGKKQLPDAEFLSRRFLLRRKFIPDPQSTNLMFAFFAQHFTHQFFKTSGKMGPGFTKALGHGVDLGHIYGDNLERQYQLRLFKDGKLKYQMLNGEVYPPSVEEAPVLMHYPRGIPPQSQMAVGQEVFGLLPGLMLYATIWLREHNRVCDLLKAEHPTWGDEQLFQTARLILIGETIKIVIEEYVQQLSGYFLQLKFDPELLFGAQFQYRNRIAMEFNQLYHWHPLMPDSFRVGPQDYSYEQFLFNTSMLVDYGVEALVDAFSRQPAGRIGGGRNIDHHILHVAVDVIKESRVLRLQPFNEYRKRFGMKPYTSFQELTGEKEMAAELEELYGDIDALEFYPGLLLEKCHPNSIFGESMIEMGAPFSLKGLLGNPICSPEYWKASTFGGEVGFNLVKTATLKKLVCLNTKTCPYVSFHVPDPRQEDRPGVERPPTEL

| SMILES | IC50 [1] [µM] | IC50 (ovine COX-2) [µM] | Selectivity index (SI) (ovine COX-2) | IC50 [2] [µM] | MIC [3] [µg/mL] | IC50 (ovine COX-1) [µM] |
| --- | --- | --- | --- | --- | --- | --- |
| Cc1ccc(-n2cc(C(=O)c3ccc4ccccc4c3O)cc(C#N)c2=O)cc1 [Compound 3b, 5-(1-Hydroxy-2-naphthoyl)-2-oxo-1-(p-tolyl)nicotinonitrile] | 36.8 ± 3.9 | 6.05 | 76.7 | 9.2 ± 0.6 | 3.9 (≈ 10.3 µM) | 464 |
| COc1ccc(-n2cc(C(=O)c3ccc4ccccc4c3O)cc(C#N)c2=O)cc1 [Compound 3c, 5-(1-Hydroxy-2-naphthoyl)-1-(4-methoxyphenyl)-2-oxo-nicotinonitrile] | 27.8 ± 2.4 | 0.53 | 1490 | 8.5 ± 0.7 | – | 789 |
| N#Cc1cc(C(=O)c2ccc3ccccc3c2O)cn(-c2ccc(Br)cc2)c1=O [Compound 3d, 1-(4-Bromophenyl)-5-(1-hydroxy-2-naphthoyl)-2-oxo-nicotinonitrile] | 30.1 ± 2.6 | 1.46 | 972.9 | 8.9 ± 0.7 | < 1 | 1420 |
| N#Cc1cc(C(=O)c2ccc3ccccc3c2O)cn(-c2ccc([N+](=O)[O-])cc2)c1=O [Compound 3e, 5-(1-Hydroxy-2-naphthoyl)-1-(4-nitrophenyl)-2-oxo-nicotinonitrile] | 25.3 ± 2.1 | 1.68 | 168.7 | 9.3 ± 1.1 | < 2 | 283 |
| Cc1c(-n2cc(C(=O)c3ccc4ccccc4c3O)cc(C#N)c2=O)c(=O)n(-c2ccccc2)n1C [Compound 3f, 1-(1,5-Dimethyl-3-oxo-2-phenyl-2,3-dihydro-1H-pyrazol-4-yl)-5-(1-hydroxy-2-naphthoyl)-2-oxo-nicotinonitrile] | 30.5 ± 3.1 | 16.4 | 44.5 | 10.5 ± 1.1 | < 2 | 728 |
| Cc1cnc(-n2cc(C(=O)c3ccc4ccccc4c3O)cc(C#N)c2=O)s1 [Compound 3g, 5-(1-Hydroxy-2-naphthoyl)-1-(5-methylthiazol-2-yl)-2-oxo-nicotinonitrile] | 28.5 ± 2.9 | 48 | 53.8 | 12.1 ± 1.2 | 3.9 (≈ 10.1 µM) | 2580 |
| N#Cc1cc(C(=O)c2ccc3ccccc3c2O)cn(-c2nc3ccccc3s2)c1=O [Compound 3h, 1-(Benzo[d]thiazol-2-yl)-5-(1–Hydroxy-2-naphthoyl)-2-oxo-nicotinonitrile] | 28.1 ± 3.1 | 0.496 | 1380 | 10.3 ± 1.2 | < 2 | 684 |
| CC(=Nn1cc(C(=O)c2ccc3ccccc3c2O)cc(C#N)c1=O)c1cc2ccccc2oc1=O [Compound 3i, 5-(1-hydroxy-2-naphthoyl)-2-oxo-1-((1-(2-oxo-2H-chromen-3-yl)ethylidene)amino)nicotinonitrile] | 30.5 ± 2.9 | 13.5 | 111.3 | 9.7 ± 0.8 | < 1 | 1500 |
| N#CCC(=O)NN=Cc1coc2c(ccc3ccccc32)c1=O [Compound 5, 2-cyano-N′-((4-oxo-4H-benzo[h]chromen-3-yl)methylene)acetohydrazide] | 41.6 ± 3.5 | 24.6 | 84.3 | 10.7 ± 1.2 | 3.9 (≈ 12.8 µM) | 2070 |
| O=C(c1cnc2[nH]nc(O)c2c1)c1ccc2ccccc2c1O [Compound 6, 5-(1-hydroxy-2-naphthoyl)-3-hydroxy-1H-pyrazolo [3,4-b]pyridine] | 34.9 ± 2.8 | 30.5 | 35.0 | 9.1 ± 0.5 | < 2 | 1070 |
| O=C(C1=CNC(=S)NN=C1)c1ccc2ccccc2c1O [Compound 7, 6-(1-Hydroxy-2-naphthoyl)-3-thioxo-3,4-dihydro-2H-1,2,4-triazepine] | 28.8 ± 2.5 | 1.24 | 588.6 | 10.5 ± 0.9 | < 2 | 732 |
| O=C(C1=CSc2ccccc2N=C1)c1ccc2ccccc2c1O [Compound 8, 3-(1-Hydroxy-2-naphthoyl)benzo[b][1,4]thiazepine] | 36.5 ± 3.4 | 0.754 | 1138 | 9.7 ± 1.1 | 7.81 (≈ 23.6 µM) | 858 |
| CCOC1Oc2c(ccc3ccccc23)-c2n[nH]cc21 (centres unmarked) [Compound 10, 11-ethoxy-2,11-dihydrobenzo[7,8]chromeno[4,3-c]pyrazole] | 34.5 ± 2.6 | 1.01 | 989.3 | 9.3 ± 0.5 | 7.81 (≈ 29.3 µM) | 1000 |
| Cc1c(N=Cc2coc3c(ccc4ccccc43)c2=O)c(=O)n(-c2ccccc2)n1C [Compound 12a, 1,5-Dimethyl-4-(((4-oxo-4H-benzo[h]chromen-3-yl)methylene)amino)-2-phenyl-1,2-dihydro-3H-pyrazol-3-one] | 35.5 ± 3.6 | 24.7 | 49.5 | 10.2 ± 1.2 | 62.5 (≈ 153 µM) | 1220 |
| O=c1c(C=Nc2nc3ccccc3s2)coc2c1ccc1ccccc12 [Compound 12b, 3-((Benzo[d]thiazol-2-ylimino)methyl)-4H-benzo[h]chromen-4-one] | 40.1 ± 3.9 | 1.37 | 971.8 | 8.9 ± 0.7 | 15.6 (≈ 43.9 µM) | 1340 |
| COc1cccc2c1C(=O)c1c(O)c3c(c(O)c1C2=O)C[C@@](O)(C(=O)CO)C[C@@H]3O[C@H]1C[C@H](N)[C@H](O)[C@H](C)O1 [DOXO, Doxorubicin, reference compound] | 28.5 ± 1.9 | – | – | 10.3 ± 0.8 | – | – |
| NNC(=O)c1ccncc1 [IN, Isoniazid, reference compound] | – | – | – | – | 0.24 (≈ 1.75 µM) | – |

Reference: article PMC9058152 (RSC Advances, 2020)
